In assay [1] the target is T1, 5-hydroxytryptamine receptor 2C (Homo sapiens, UniProt P28335).
T1 sequence (P28335 whole entry): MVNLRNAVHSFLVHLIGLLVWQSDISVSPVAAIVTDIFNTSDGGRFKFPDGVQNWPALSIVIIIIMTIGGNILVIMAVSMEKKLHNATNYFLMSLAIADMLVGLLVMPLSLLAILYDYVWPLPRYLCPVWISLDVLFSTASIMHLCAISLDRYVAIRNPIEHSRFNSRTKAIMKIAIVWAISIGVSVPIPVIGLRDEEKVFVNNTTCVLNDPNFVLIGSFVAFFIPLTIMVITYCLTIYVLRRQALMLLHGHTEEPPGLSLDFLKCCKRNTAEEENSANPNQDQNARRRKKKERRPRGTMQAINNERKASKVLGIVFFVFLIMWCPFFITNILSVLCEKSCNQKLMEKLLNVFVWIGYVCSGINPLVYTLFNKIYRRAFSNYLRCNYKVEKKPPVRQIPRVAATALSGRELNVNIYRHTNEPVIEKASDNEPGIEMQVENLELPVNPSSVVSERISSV
Put plainly: Binding affinity against human 5-hydroxytryptamine 2C receptor using displacement of [3H]DOB. (In a radioligand displacement assay an active substance lowers the binding of a labelled ligand.)

Assay [2] has as its target T2, 5-hydroxytryptamine receptor 2C (Rattus norvegicus, UniProt P08909).
T2 sequence (P08909 whole entry): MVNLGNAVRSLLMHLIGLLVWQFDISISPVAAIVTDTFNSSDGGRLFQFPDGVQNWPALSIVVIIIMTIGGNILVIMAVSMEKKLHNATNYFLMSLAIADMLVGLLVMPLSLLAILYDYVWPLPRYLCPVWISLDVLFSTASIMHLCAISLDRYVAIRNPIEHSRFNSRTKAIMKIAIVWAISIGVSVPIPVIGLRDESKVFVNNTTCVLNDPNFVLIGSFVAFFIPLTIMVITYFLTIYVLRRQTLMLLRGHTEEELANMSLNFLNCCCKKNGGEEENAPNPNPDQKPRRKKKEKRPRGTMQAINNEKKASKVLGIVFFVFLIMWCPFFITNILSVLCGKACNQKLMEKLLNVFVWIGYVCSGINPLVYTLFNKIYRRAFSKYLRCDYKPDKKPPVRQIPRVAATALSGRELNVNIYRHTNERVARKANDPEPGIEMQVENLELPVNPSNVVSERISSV
Put plainly: Efficacy (pEC50) was evaluated for 5-HT2C receptor-mediated stimulation of IP3 formation in vitro in choroid plexus of the rat. The format is functional, tissue-based. The method in brief: (§1)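 Rat choroid plexus preloaded with [³H]myoinositol for 1 h at 37 °C in oxygenated Krebs. LiCl 10 mM and pargyline 10 µM added, then compound 10 min later. Six concentrations, top 0.1 mM, incubated 0.5 h at 37 °C. Stopped with HClO₄/EDTA, then IP₃ isolated. Three measures per point. Intrinsic activity is the maximum relative to 10 µM 5HT.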

Assay [3] has as its system Rattus norvegicus. Put plainly: Compound was tested in schedule induced polydipsia in rats expressed as %maximum suppression at minimum effective dose of 1 mg/kg intraperitoneally. The assay is classed as functional. Particulars: route intraperitoneal.
Assay [4] deals with T3, 5-hydroxytryptamine receptor 2C (Rattus norvegicus) (UniProt P08909).
T3 sequence (whole entry): T2 sequence (P08909 whole entry)
Put plainly: Intrinsic 5-HT 2c receptor activity as induced IP3 turnover in vitro in rat choroid plexus. The assay is classed as functional, tissue-based. The method in brief:
as §1

Assay [5] concerns the target T3, 5-hydroxytryptamine receptor 2C (Rattus norvegicus). Put plainly: Induction of penile erection in rats after subcutaneous administration, indicative of 5-HT 2c receptor activation. The format is functional, organism-based. The essentials: (§2)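 Male erection counts in RORO rats, 8 per dose, over 45 min. Drug is given in 0.3% Tween-80 in saline, sc at 5 mL/kg or orally at 10 mL/kg. Vehicle controls are included, and doses are expressed as salt weight. ED₅₀ by probit analysis, or the approximate dose at which half the rats respond.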

Assay [6] shares this target. Put plainly: Induction of penile erection in rats following p.o. administration, indicative of 5-HT 2c receptor activation. The assay is classed as functional, organism-based. The method in brief:
as §2

The target of assay [7] is 5-hydroxytryptamine receptor 2A (Homo sapiens, UniProt P28223). Put plainly: Binding affinity against human 5-hydroxytryptamine 2A receptor using displacement of [3H]5-HT.
Chain of 5-hydroxytryptamine receptor 2A (P28223 whole entry): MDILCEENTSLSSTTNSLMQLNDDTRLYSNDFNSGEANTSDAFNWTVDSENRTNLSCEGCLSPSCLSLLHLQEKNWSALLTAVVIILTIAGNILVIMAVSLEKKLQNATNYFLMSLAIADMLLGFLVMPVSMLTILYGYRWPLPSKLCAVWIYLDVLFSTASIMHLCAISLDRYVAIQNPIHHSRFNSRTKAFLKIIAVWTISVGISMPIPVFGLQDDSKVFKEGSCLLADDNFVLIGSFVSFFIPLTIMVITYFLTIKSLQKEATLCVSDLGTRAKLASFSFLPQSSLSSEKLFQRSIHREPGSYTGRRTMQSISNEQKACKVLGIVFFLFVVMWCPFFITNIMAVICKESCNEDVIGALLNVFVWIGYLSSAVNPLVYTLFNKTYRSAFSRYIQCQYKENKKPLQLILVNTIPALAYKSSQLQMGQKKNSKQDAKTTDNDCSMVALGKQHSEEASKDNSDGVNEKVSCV
For assay [8], the system named is Rattus norvegicus. Put plainly: Compound was tested in schedule induced polydipsia in rats expressed as %maximum suppression at minimum effective dose of 10 mg/kg intraperitoneally. The format is functional. Particulars: route intraperitoneal.
Assay [9] deals with T3, 5-hydroxytryptamine receptor 2C (Rattus norvegicus). Put plainly: The compound was tested for induction of penile erection in rats after peroral administration; Inactive. The format is functional, organism-based. The essentials: as §2
Assay [10] has as its system Rattus norvegicus. Put plainly: Compound was tested in schedule induced polydipsia in rats expressed as %maximum suppression at minimum effective dose of 3 mg/kg intraperitoneally. The format is functional. Particulars: route intraperitoneal.
Assay [11] deals with Rattus norvegicus. Put plainly: Compound was tested in schedule induced polydipsia in rats expressed as %maximum suppression at minimum effective dose of 30 mg/kg intraperitoneally. The format is functional. Particulars: route intraperitoneal.
In assay [12] the target is T3, 5-hydroxytryptamine receptor 2C (Rattus norvegicus). Put plainly: Efficacy (pEC50) was evaluated for 5-HT2C receptor-mediated stimulation of IP3 formation in vitro in choroid plexus of the rat; inactive. The format is functional, tissue-based. The essentials: as §1

Calls of active or inactive are those of the source. No cut-off for these calls is given here. A value given as a limit tells only on which side of the number the result lay.

The Ki is a dissociation constant, usually derived from enzyme kinetics or from competition with a known ligand. Lower therefore signals a stronger hold on the target. Usually EC50 stands for the concentration that produces a half-maximal response. One may read the ED50 as the dose that gives a 50% effect, or the effect in half of the subjects. Consider `COc1ccc2c(c1)-c1c(ccn1CC(C)N)C2(C)C` (centres undefined), for which the results for the Ki in assay [1] and in assay [7] were 0.398 nM and 10 nM, respectively. This compound also showed a half-maximal effective concentration (EC50) in assay [2] of 100 nM. Further, in assay [3], the Max suppression is -75%. Also, the Efficacy in assay [4] came to 1. Further, the ED50 in [5] turned out to be 0.5 mg/kg; in [6], 10 mg/kg.
For the compound `C[C@H](N)Cn1ccc2cc(F)c(Cl)cc21`, the results for the Ki in [1] and in assay [7] were 1.26 nM and 31.6 nM, respectively. For the same compound, in [2], the response was half-maximal at 200 nM (EC50). Moreover, the Efficacy in assay [4] came out at 1. The values for the ED50 in [5] and in assay [6] were 0.5 mg/kg and 5.5 mg/kg, respectively. The Max suppression in assay [8] is listed as -90%.
`C[C@@H](N)Cn1ccc2c(Cl)c(F)ccc21`: in assay [9], the ED50 entry is “inactive”. Further, the inhibition constant Ki is 1.26 nM in assay [1] and 10 nM in assay [7]. Besides, the 50% effective concentration (EC50) in assay [2] was 794 nM. Moreover, the Efficacy in assay [4] was determined as 0.9. Moreover, in assay [5], the ED50 stood at 3.3 mg/kg.
`CC(N)Cc1c[nH]c2ccc(F)cc12` (centres undefined): the Ki in assay [1] was 10 nM; in assay [7] it was 63.1 nM. The compound also showed a 50% effective concentration (EC50) in [2] of 158 nM. Besides, in [3], the Max suppression was -96%. The Efficacy in assay [4] was 0.9. The ED50 in assay [5] was 0.8 mg/kg; in [6], 9.9 mg/kg.
Consider `CC(N)Cn1ccc2cc(F)ccc21` (centres undefined), for which the Ki in [1] is 6.31 nM; in [7] it was 158 nM. The compound also had an EC50 in [2] of 1580 nM. The compound also returned an Efficacy in assay [4] of 1. The 50% effective dose (ED50) is 1 mg/kg in [5] and 2.7 mg/kg in assay [6]. Moreover, in assay [10], the Max suppression was -97%.
In the case of `CNCCC(Oc1ccc(C(F)(F)F)cc1)c1ccccc1` (centres undefined) [FLUOXETINE], the Max suppression in assay [11] is reported as -11%.
For the compound `COc1ccc2c(c1)-c1c(ccn1CC(C)N)C2` (centres undefined), the inhibitory constant (Ki) in assay [1] is 1 nM; in [7], 126 nM. The half-maximal effective concentration (EC50) in [2] is 398 nM. This compound also came in with an Efficacy in assay [4] of 1. The median effective dose (ED50) in assay [5] came out at 0.6 mg/kg; in assay [6], 11 mg/kg. In assay [8], the Max suppression is recorded as -79%.
For the compound `COc1cccc2c1Cc1ccn(CC(C)N)c1-2` (centres undefined), the inhibitory constant (Ki) was 100 nM in assay [1] and 3160 nM in assay [7]. Moreover, in [12], the “Log EC50” value is “inactive”. In assay [5], the 50% effective dose (ED50) is > 10 mg/kg.
As to `Cc1ccc2ccn(CC(C)N)c2c1` (centres undefined), the Ki in assay [1] is 15.8 nM; in assay [7] it was 794 nM. In [2], this compound showed a concentration giving a half-maximal response (EC50) of 7940 nM. The compound further yielded an Efficacy in assay [4] of 0.9. Besides, the ED50 in assay [5] is 3.3 mg/kg; in assay [6] it was > 30 mg/kg.
For the compound `Cc1ccc2c(c1)-c1c(ccn1CC(C)N)C2(C)C` (centres undefined), the inhibition constant Ki in assay [1] is 3.16 nM; in [7] it was 100 nM. This compound also had an EC50 in assay [2] of 200 nM. Besides, the Efficacy in [4] came out at 1. The median effective dose (ED50) in [5] was 0.9 mg/kg; in assay [6], 10 mg/kg. Besides, the Max suppression in [8] is -76%.
For the compound `CC(N)Cn1ccc2cc(Cl)c(F)cc21` (centres undefined), the Ki in assay [1] is 2 nM; in assay [7], 39.8 nM. The compound also had an EC50 in assay [2] of 398 nM. The same compound came in with an Efficacy in assay [4] of 1. For the same compound, the ED50 in [5] is 1 mg/kg; in assay [6] it was 15 mg/kg. Also, in [10], the Max suppression was -88%.
Turning to `COc1ccc2c(c1)-c1c(ccn1C[C@H](C)N)C2`, the values for the inhibition constant (Ki) in assay [1] and in [7] were 1 nM and 126 nM, respectively. Moreover, the response in assay [2] was half-maximal at 251 nM (EC50). The Max suppression in assay [3] is listed as -97%. This compound also had an Efficacy in [4] of 1. Moreover, the values for the ED50 in assay [5] and in assay [6] were 1.2 mg/kg and 10 mg/kg, respectively.
`Cc1cccc2c1ccn2CC(C)N` (centres undefined): the inhibitory constant (Ki) in [1] was 6.31 nM; in assay [7], 100 nM. Further, it took 2510 nM to reach a half-maximal effect in [2] (EC50). This compound also showed an Efficacy in assay [4] of 0.6. Further, the median effective dose (ED50) in assay [5] was 3.2 mg/kg; in [6], > 30 mg/kg.
With `CC(N)Cn1ccc2cc(Cl)ccc21` (centres undefined), the Ki was 7.94 nM in assay [1] and 200 nM in assay [7]. The same compound showed a 50% effective concentration (EC50) in [2] of 2000 nM. This compound also showed an Efficacy in assay [4] of 0.9. Also, the results for the ED50 in [5] and in [6] were 2.3 mg/kg and > 30 mg/kg, respectively.
With `C[C@H](N)Cn1ccc2c(Cl)c(F)ccc21`, the Ki was 1.26 nM in assay [1] and 39.8 nM in assay [7]. The same compound showed an EC50 in [2] of 316 nM. For the same compound, the Efficacy in [4] worked out at 1. Further, the results for the 50% effective dose (ED50) in assay [5] and in assay [6] were 2.7 mg/kg and > 30 mg/kg, respectively. Moreover, the Max suppression in assay [10] was -97%.
In the case of `C[C@H](N)Cn1ccc2cc(F)c(F)cc21`, the inhibition constant (Ki) in [1] is 1 nM; in assay [7], 100 nM. The compound also showed an EC50 in assay [2] of 200 nM. Further, the Efficacy in [4] is 1. The ED50 in assay [5] came to 0.3 mg/kg; in assay [6], 10 mg/kg. Also, the Max suppression in [10] is listed as -73%.

For the origin of these results see ChEMBL document CHEMBL1130391, “Novel agonists of 5HT2C receptors. Synthesis and biological evaluation of substituted 2-(indol-1-yl)-1-methylethylamines and 2-(indeno[1,2-b]pyrrol-1-yl)-1-methylethylamines. Improved therapeutics for obsessive compulsive disorder” (J Med Chem, 1997).
